# pIC50: −log10 of the molar value.
# Legend:
# [1] = Inhibition of wild-type Staphylococcus aureus topoisomerase 4-mediated decatenation of kDNA after 30 mins by gel electrophoresis assay
# [2] = Cytotoxicity against human Hep2 cells after 72 hrs by alamar blue assay; assay type: cell-based; settings: HEp-2 cells
# Staphylococcus aureus [3] = assay: Antibacterial activity against methicillin- and quinolone-resistant Staphylococcus aureus ATCC700699 after 24 hrs by microdilution method; assay type: functional; settings: ATCC700699, 24 h
# Outline: (§1)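 Broth microdilution; MIC read as the lowest compound concentration that prevents visible bacterial growth after incubation at 37 °C for 18–24 h, and expressed in μg/mL.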
# Staphylococcus aureus [4] = assay: Antibacterial activity against methicillin-resistant Staphylococcus aureus clinical isolate after 24 hrs by microdilution method; assay type: functional; outline: as §1
# Staphylococcus aureus [5] = assay: Ratio of vancomycin MIC to compound MIC for methicillin-resistant Staphylococcus aureus clinical isolate; assay type: functional
# DNA gyrase = DNA gyrase (Staphylococcus aureus, UniProt P0A0K8+P20831); assay: Inhibition of wild-type Staphylococcus aureus DNA gyrase assessed as inhibition of supercoiling of pBR322 DNA after 60 min by gel electrophoresis assay; assay type: protein-complex assay
# Staphylococcus aureus [6] = assay: Ratio of ciprofloxacin IC50 to compound IC50 for Staphylococcus aureus topoisomerase 4 Ser80Phe mutant
# Staphylococcus aureus [7] = assay: Ratio of levofloxacin MIC to compound MIC for methicillin-resistant Staphylococcus aureus clinical isolate; assay type: functional
# Staphylococcus aureus [8] = assay: Antibacterial activity against methicillin-resistant Staphylococcus aureus ATCC 700699 after 24 hrs by microdilution method; assay type: functional; settings: ATCC700699, 24 h; outline: as §1
# Staphylococcus aureus [9] = assay: Antibacterial activity against methicillin-sensitive Staphylococcus aureus ATCC 29213 after 24 hrs by microdilution method; assay type: functional; settings: ATCC 29213, 24 h
# Outline: (§2)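 MIC taken as the lowest concentration with no visible bacterial growth after 18-24 h at 37 °C, given in μg/mL; modal value of multiple experiments.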
# Escherichia coli = assay: Antibacterial activity against Escherichia coli ATCC25922 after 24 hrs by microdilution method; assay type: functional; settings: ATCC25922, 24 h; outline: as §2
# DNA gyrase subunit A = DNA gyrase subunit A (Staphylococcus aureus, UniProt P20831, S84L); assay: Inhibition of Staphylococcus aureus DNA gyrase Ser84Leu mutant assessed as inhibition of supercoiling of pBR322 DNA after 60 min by gel electrophoresis assay
# [10] = tested on: DNA gyrase subunit A (Staphylococcus aureus), P20831 [S84L]; assay: Ratio of ciprofloxacin IC50 to compound IC50 for Staphylococcus aureus DNA gyrase Ser84Leu mutant
# [11] = Inhibition of Staphylococcus aureus topoisomerase 4 Ser80Phe mutant-mediated decatenation of kDNA after 30 mins by gel electrophoresis assay
# Staphylococcus aureus [12] = assay: Ratio of ciprofloxacin IC50 to compound IC50 for wild-type Staphylococcus aureus topoisomerase 4
# [13] = target: DNA gyrase (Staphylococcus aureus) (UniProt P0A0K8+P20831); assay: Ratio of ciprofloxacin IC50 to compound IC50 for wild-type Staphylococcus aureus DNA gyrase; assay type: protein-complex assay
Compound,pIC50 [1],CC50 at 72 h [2] [µM],MIC (Staphylococcus aureus [3]) [µg/mL],MIC50 (Staphylococcus aureus [4]) [µg/mL],MIC90 (Staphylococcus aureus [4]) [µg/mL],MIC (Staphylococcus aureus [8]) [µg/mL],MIC (Staphylococcus aureus [9]) [µg/mL],MIC (Escherichia coli) [µg/mL],pIC50 [11],other results
COc1c(N2CC[C@@H](C(C)(C)N)C2)c(F)cc2c(=O)c3c(=O)[nH]sc3n(C3CC3)c12,6.92,9,0.06,0.06,0.25,0.06,0.004,0.06,6.22,Ratio (Staphylococcus aureus [5]): 4; pIC50 (DNA gyrase): 6.17; Ratio (Staphylococcus aureus [6]): 95; Ratio (Staphylococcus aureus [7]): 256; pIC50 (DNA gyrase subunit A): 5.38; Ratio [10]: > 48
COc1c(N2CC[C@@H](C(C)N)C2)c(F)cc2c(=O)c3c(=O)[nH]sc3n(C3CC3)c12 (mixture of isomers),–,9,0.06,–,–,–,0.004,0.02,–,–
COc1c(N2CC[C@@H]([C@H](C)N)C2)c(F)cc2c(=O)c3c(=O)[nH]sc3n(C3CC3)c12 (mixture of isomers),7.40,6,0.06,0.06,0.5,0.06,0.002,0.008,6.33,Ratio IC50 (Staphylococcus aureus [12]): 75; pIC50 (DNA gyrase): 6.17; Ratio (Staphylococcus aureus [6]): 121; Ratio IC50 [13]: 91; pIC50 (DNA gyrase subunit A): 5.49; Ratio [10]: > 62
CNC(C)[C@@H]1CCN(c2c(F)cc3c(=O)c4c(=O)[nH]sc4n(C4CC4)c3c2OC)C1 (mixture of isomers),–,42,0.25,–,–,–,0.008,0.03,–,–
CN[C@@H](C)[C@@H]1CCN(c2c(F)cc3c(=O)c4c(=O)[nH]sc4n(C4CC4)c3c2OC)C1 (mixture of isomers),6.96,12,0.25,–,–,0.25,0.008,0.03,5.94,pIC50 (DNA gyrase): 5.96; pIC50 (DNA gyrase subunit A): 4.73
CNC(C)[C@H]1CCN(c2c(F)cc3c(=O)c4c(=O)[nH]sc4n(C4CC4)c3c2OC)C1 (mixture of isomers),–,> 100,2,–,–,–,0.06,0.13,–,–
CCNC(C)[C@@H]1CCN(c2c(F)cc3c(=O)c4c(=O)[nH]sc4n(C4CC4)c3c2OC)C1 (mixture of isomers),–,40,0.25,–,–,–,0.008,0.06,–,–
COc1c(N2CC[C@@H]([C@H](C)NCCF)C2)c(F)cc2c(=O)c3c(=O)[nH]sc3n(C3CC3)c12 (mixture of isomers),7.22,73,0.13,–,–,0.13,0.002,0.06,6.18,pIC50 (DNA gyrase): 5.88; pIC50 (DNA gyrase subunit A): 4.92
COc1c(N2CC[C@@H](C(C)NC(C)C)C2)c(F)cc2c(=O)c3c(=O)[nH]sc3n(C3CC3)c12 (mixture of isomers),–,51,0.5,–,–,–,0.02,0.5,–,–
COc1c(N2CC[C@@H](C(C)NC3CC3)C2)c(F)cc2c(=O)c3c(=O)[nH]sc3n(C3CC3)c12 (mixture of isomers),–,25,0.06,–,–,–,0.004,0.06,–,–
COc1c(N2CCC(CNCC(C)C)C2)c(F)cc2c(=O)c3c(=O)[nH]sc3n(C3CC3)c12 (racemic),–,46,4,–,–,–,0.06,0.13,–,–
COc1c(N2CCC(C(C)(C)NC3CC3)C2)c(F)cc2c(=O)c3c(=O)[nH]sc3n(C3CC3)c12 (racemic),–,54,0.25,–,–,–,0.02,0.25,–,–
O=C(O)c1cn(C2CC2)c2cc(N3CCNCC3)c(F)cc2c1=O [CIPROFLOXACIN],5.52,> 100,32,–,–,32,0.25,–,4.24,–
CO/N=C1\CN(c2nc3c(cc2F)c(=O)c(C(=O)O)cn3C2CC2)CC1CN (stereo not drawn) [GEMIFLOXACIN],6.40,–,–,–,–,2,0.03,4,5.01,pIC50 (DNA gyrase subunit A): < 3.70
C[C@H]1COc2c(N3CCN(C)CC3)c(F)cc3c(=O)c(C(=O)O)cn1c23.C[C@H]1COc2c(N3CCN(C)CC3)c(F)cc3c(=O)c(C(=O)O)cn1c23.O [LEVOFLOXACIN],–,–,–,16,> 16,–,–,–,–,–
CC(=O)NC[C@H]1CN(c2ccc(N3CCOCC3)c(F)c2)C(=O)O1 [LINEZOLID],–,–,–,1,2,–,–,–,–,MIC (Staphylococcus aureus [4]): 1 µg/mL
COc1c(N2C[C@@H]3CCCN[C@@H]3C2)c(F)cc2c(=O)c(C(=O)O)cn(C3CC3)c12 [MOXIFLOXACIN],6.00,> 100,4,–,–,2,0.06,0.03,4.92,–
Cc1onc(-c2ccccc2)c1C(=O)N[C@@H]1C(=O)N2[C@@H]1SC(C)(C)[C@@H]2C(=O)O [OXACILLIN],–,–,–,> 16,> 16,–,–,–,–,–
CN[C@H](CC(C)C)C(=O)N[C@H]1C(=O)N[C@@H](CC(N)=O)C(=O)N[C@H]2C(=O)N[C@H]3C(=O)N[C@H](C(=O)N[C@H](C(=O)O)c4cc(O)cc(O)c4-c4cc3ccc4O)[C@H](O)c3ccc(c(Cl)c3)Oc3cc2cc(c3O[C@@H]2O[C@H](CO)[C@@H](O)[C@H](O)[C@H]2O[C@H]2C[C@](C)(N)[C@H](O)[C@H](C)O2)Oc2ccc(cc2Cl)[C@H]1O [VANCOMYCIN],–,–,–,1,1,–,–,–,–,–
